These results are taken from ChEMBL document CHEMBL4229369, “Design, synthesis and antitubercular evaluation of benzothiazinones containing a piperidine moiety” (Eur J Med Chem, 2018).

The structures appear in SMILES notation. ≈ marks a conversion by molar mass, not a printed value. Bounds are passed on as bounds.

What all share (type): functional
The test system of test [1] is Mycobacterium tuberculosis. In words: Antitubercular activity against multi-drug resistant Mycobacterium tuberculosis isolate 16995 after 7 days by Alamar blue assay. The settings on record: isolate 16995, 168 h. An outline of the steps: (§1)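 Inoculum grown to late log phase in Middlebrook 7H9 with 0.2% glycerol, 0.05% Tween 80 and 10% ADC, then washed in PBS, filtered through 8 µm to remove clumps and frozen at -80 °C. Twofold compound dilutions in 7H9-ADC-TG with 2 × 10⁵ CFU per well, 37 °C. Alamar blue and Tween 80 added on day 7, read after 16-24 h (ex 530/em 590 nm). MIC is the lowest concentration giving ≥90% fluorescence reduction versus bacterium-only controls.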
Background: The colour change of resazurin is a common sign of viable cells or microbes.

The subject of test [2] is Mycobacterium tuberculosis. In words: Antitubercular activity against multi-drug resistant Mycobacterium tuberculosis isolate 16883 after 7 days by Alamar blue assay. The conditions noted are these: isolate 16883, 168 h. In outline: as §1
Test [3] has as its system Mycobacterium tuberculosis. Nature of the test: Antitubercular activity against multi-drug resistant Mycobacterium tuberculosis. An outline of the steps: as §1

In general, MIC90 refers to the lowest concentration that inhibits either 90% of growth or 90% of the strains tested, depending on the study. A higher MIC90 goes with weaker potency. Consider `CO[C@H]1/C=C/O[C@@]2(C)Oc3c(C)c(O)c4c(O)c(c(/C=N/N5CCN(C)CC5)c(O)c4c3C2=O)NC(=O)/C(C)=C\C=C\[C@H](C)[C@H](O)[C@@H](C)[C@@H](O)[C@@H](C)[C@H](OC(C)=O)[C@@H]1C` [RIFAMPIN], for which the MIC90 in test [1] and in test [2] was over 40 mg/L in each case. The term MIC denotes the lowest concentration that inhibits growth of the organism. Higher therefore signals a need for much substance. In turn, `CN(CC1CCCCC1)C1CCN(c2nc(=O)c3cc(C(F)(F)F)cc([N+](=O)[O-])c3s2)CC1` came in with an MIC in test [3] of 0.016 mg/L (≈ 0.033 µM). In the case of `O=c1nc(N2CCC(CN3CCC(C(F)(F)F)CC3)CC2)sc2c([N+](=O)[O-])cc(C(F)(F)F)cc12`, the MIC90 in test [1] and in test [2] was under 0.016 mg/L each time. Take `NNC(=O)c1ccncc1` [ISONIAZID]: the MIC90 in test [1] and in test [2] was over 40 mg/L in each case. In the case of `O=c1nc(N2CCN(CC3CCCCC3)CC2)sc2c([N+](=O)[O-])cc(C(F)(F)F)cc12` [MACOZINONE], the MIC90 in test [1] and in test [2] was under 0.016 mg/L throughout.
